MrgX1 allo act: allosterically activates human MrgX1 receptor signaling | B-score at 10 µM | Q96LB2 | MrgX1-HEK293, Fluo-4 calcium flux, FDSS; stronger effect = higher value | hit rate 0.63% among 310,000;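 active = plate-corrected calcium response at least 3 library SD above typical, normal starting fluorescence, not activating the receptor alone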;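 also: compound read alongside a low EC10 to EC30 dose of BAM8-22 agonist; peak minus trough fluorescence over baseline measured at the second addition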
Target sequence (Q96LB2 whole entry, looked up): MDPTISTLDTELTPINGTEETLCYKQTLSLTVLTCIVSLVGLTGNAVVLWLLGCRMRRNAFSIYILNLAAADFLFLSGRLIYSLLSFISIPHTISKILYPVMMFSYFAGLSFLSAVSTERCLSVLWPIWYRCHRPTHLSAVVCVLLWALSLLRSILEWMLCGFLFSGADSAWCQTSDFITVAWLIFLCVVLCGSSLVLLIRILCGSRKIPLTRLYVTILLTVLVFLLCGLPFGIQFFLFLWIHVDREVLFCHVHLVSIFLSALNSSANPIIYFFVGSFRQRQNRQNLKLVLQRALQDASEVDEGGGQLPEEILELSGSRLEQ
RGS4 block: human RGS4 inhibition | HEK293 M3R/RGS4 inducible, Fluo-4 calcium flux; stronger effect = higher value; triggered by carbachol at its EC20 | B-score at 10 µM | hit rate 0.45% among 310,000 | AID 463165;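 active = B-score, a plate-corrected calcium signal, over three deviations above library mean, with baseline fluorescence within five deviations of library mean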;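 also: RGS4 expression induced by doxycycline in cells with stable M3 receptor; B-score is computed from the integrated fluorescence ratio over baseline after carbachol; higher B-score means a larger calcium signal and so more RGS4 inhibition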
Target sequence (P49798 whole entry, looked up): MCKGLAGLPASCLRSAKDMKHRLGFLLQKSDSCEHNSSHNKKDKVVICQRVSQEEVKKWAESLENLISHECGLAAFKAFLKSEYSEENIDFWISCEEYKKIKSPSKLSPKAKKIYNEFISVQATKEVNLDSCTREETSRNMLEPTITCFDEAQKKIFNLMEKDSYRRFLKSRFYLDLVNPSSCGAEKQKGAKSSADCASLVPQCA
MrgX1 antagonist: blocks BAM8-22 activation of human MrgX1 receptor | Q96LB2 | MRGX1-HEK293 calcium flux, Fluo-4, BAM8-22 antagonism; stronger effect = lower value | B-score at 10 µM | hit rate 1.3% among 310,000 | AID 588676;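 active = calcium-response B-score plate-corrected more than 3 library SD below zero, starting fluorescence within 5 deviations, no agonist response on first addition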;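 also: peak minus trough fluorescence over baseline after final BAM8-22 challenge near maximal dose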
RGS4 pot: RGS4 potentiation or activation | HEK293 M3R/inducible RGS4, carbachol calcium flux Fluo4; stronger effect = lower value | B-score at 10 µM | hit rate 0.92% among 310,000 | AID 463111;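 active = B-score of the integrated calcium signal more than 4 SD below the library mean, with starting fluorescence not abnormally high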;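 also: negative B-score means reduced calcium response which marks RGS4 activation or potentiation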
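Assay system: HEK293 FlpIn-TREx cells, stable M3R, doxycycline-inducible RGS4 / Probe or stimulus: carbachol, ECmax concentration / Times: overnight RGS4 induction, 30 min dye load 37 °C, 20 min compound RT / Signal: kinetic calcium fluorescence imaging with Fluo4-AM dye, 2 µM / Measure: Agonist-evoked peak-minus-minimum fluorescence over baseline, integrated ratio, B score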
MrgX1 agonist: human MrgX1 receptor agonism, primary screen; hit rate 0.44% among 310,000; Q96LB2; MrgX1-HEK293 cells, Fluo-4 calcium fluorescence, agonist mode; stronger effect = higher value; B-score at 10 µM;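 active = calcium response B-score plate-corrected fluorescence ratio at least 3 library SD, with starting fluorescence B-score inside 5 SD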
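Material: MrgX1-expressing HEK293 cells; input: 15,000 cells per well; doses: test compound given as first of three sequential additions; schedule: overnight plating before 1 h dye loading; technique: Fluo-4 NW calcium-flux fluorescence, kinetic read; evaluation: baseline-normalised fluorescence change ratio, B-scored; control set: plate-wise positive and negative controls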
* = called active by the depositor; i = inactive; nt = no result shown. Sampled rows, rich in hits. Any-hit rate of the full collection: about 3.5%.

SMILES | MrgX1 allo act | RGS4 block | MrgX1 antagonist | RGS4 pot | MrgX1 agonist
CCOCCCNC(=O)c1ccc2c(c1)ncn2-c1cccc(C)c1 | i | i | i | i | i
Cc1cccc(CSC(=N)N)c1 | i | i | i | i | i
Cc1ccc(-c2nnc(SCC(=O)N(CC(C)C)c3c(N)n(Cc4ccccc4)c(=O)[nH]c3=O)n2N)cc1 | i | i | i | i | i
CN1C(=O)C(N=Nc2ccccc2C(=O)O)N(C)C1=S (configuration not stated) | i | i | i | i | 48*
COc1ccc(/C=C/C(=O)NC(=S)Nc2ccccn2)cc1 | 7.1* | i | i | i | i
O=C(NC(c1cccnc1)C(F)(F)F)c1cc(COc2ccc3c(c2)CCCC3)on1 (configuration not stated) | i | i | i | -7.1* | i
Cc1c(Cl)c([N+](=O)[O-])nn1Cc1ccc(C(=O)Nc2ccc(Cl)cn2)o1 | i | i | -6.9* | i | i
O=[N+]([O-])c1ccc(-c2nc(-c3cccs3)c(-c3cccs3)[nH]2)cc1 | i | i | i | -8.9* | i
CCOc1ccc(C(Nc2cccnc2)c2cc(Cl)c3cccnc3c2O)cc1 (configuration not stated) | i | i | i | -8.3* | i
COc1ccc(C(=O)OCCN2CCN(C3=NS(=O)(=O)c4ccccc43)CC2)cc1OC | i | i | i | i | i
Cc1c(O)ccc(/C=N/Nc2nc(-c3cccnc3)nc3ccccc23)c1O | i | i | i | -8.1* | i
C=CCn1c(=O)/c(=C/c2ccc(O)cc2)s/c1=C(/C#N)c1nnc2n1CCCCC2 | i | nt | i | nt | 36*
CCc1nc(SCC(=O)NC2CCCC2)c2oc3ccccc3c2n1 | i | i | i | i | i
Cc1ccc(NC(=O)CSc2nnc(N)s2)cc1S(=O)(=O)N1CCOCC1 | i | i | i | i | i
O=C(NCc1nnnn1-c1ccc(F)c(F)c1)c1ccc(S(=O)(=O)N2CCOCC2)cc1 | i | i | i | i | i
CCn1c(SCC(=O)N2c3ccccc3CCc3ccccc32)nc2c1c(=O)n(C)c(=O)n2C | i | i | i | i | i
COc1ccc(C(=O)Nc2cccc3c2CCCC3)c(OC)c1 | i | i | i | i | i
Cc1cc(NS(=O)(=O)c2ccc(NC(=S)NC(=O)c3ccc(Br)cc3)cc2)no1 | i | i | i | i | i
O=C(NCC1CCCN(Cc2ccccc2F)C1)c1cccc(C(F)(F)F)c1 (configuration not stated) | i | i | i | i | i
O=[N+]([O-])c1cc([N+](=O)[O-])c(Oc2ccc(F)cc2)cc1NN1CCCCC1 | i | i | i | i | i
CCCCCC1CCC(c2ccc(/C(N)=N/O)cc2)CC1 (configuration not stated) | i | i | i | i | i
COc1ccc(S(=O)(=O)N2CCOCC2)cc1NC(=O)c1ccccc1-c1ccc(C(F)(F)F)cc1 | i | i | i | i | i
CCCSc1nc(C)c2cc(C)cc(C)c2n1 | i | i | i | i | i
Cc1nc(N2CCOCC2)nc(OCCN(C)C)c1[N+](=O)[O-] | i | i | i | i | i
Cc1ccc(C(=O)OC2OC(=O)C(Cl)=C2N2CCOCC2)cc1 (configuration not stated) | i | i | i | i | i
SMILES | MrgX1 allo act | RGS4 block | MrgX1 antagonist | RGS4 pot | MrgX1 agonist
C#CCOCCOCCOCCNc1nc(N2CCN(C(=O)CCCCCCCCCCNC(=O)[C@H]([C@@H](C)CC)n3cc(CCCCN=C(N)N)nn3)CC2)nc(N2CCN(C(=O)CCCCCCCCCCNC(=O)[C@H](CCCN=C(N)N)n3cc(C[C@@H](C)CC)nn3)CC2)n1 | i | nt | i | nt | 33*
CNC(=O)c1ccc(-c2sc3nc(N4CCOCC4)c4c(c3c2N)CCCC4)o1 | 12* | i | i | i | i
CS(=O)(=O)NNC(=O)Cn1nnc(-c2ccc(OCc3ccccc3Cl)cc2)n1 | 9.6* | i | i | i | i
C#CCOCCOCCOCCNc1nc(N2CCN(C(=O)CCCCCCCCCCNC(=O)[C@H]([C@@H](C)CC)n3cc(CCCCCN)nn3)CC2)nc(N2CCN(C(=O)CCCCCCCCCCNC(=O)[C@@H]([C@H](C)CC)n3cc(CCCCCN)nn3)CC2)n1 | i | nt | i | nt | 106*
CC(=O)c1cc(NC(=O)c2ccc(Cl)cc2)c(=O)oc1/C=C/N(C)C | i | i | i | i | 38*
CCCCOP(=O)(c1ccc(N(C)C)cc1)C(Nc1ccccc1)c1ccccc1 (configuration not stated) | i | i | i | -7.3* | i
Cc1ccc2oc(-c3cccc(NC(=S)NC(=O)/C=C/c4ccco4)c3)nc2c1 | i | i | i | -7.1* | i
Clc1ccc(CN2CCc3c([nH]c4ccccc34)C2)cc1Cl | i | i | -4.6* | i | i
O=[N+]([O-])c1cc(-c2nnc(Nc3ccccc3)c3ccccc23)ccc1N1CCOCC1 | i | i | i | i | i
CCOc1ccc(CCNC(=O)c2ccc(S(=O)(=O)N3CCCC3)cc2)cc1OCC | i | i | i | i | i
CCC(C)[C@H]1CNC(=S)N1CCc1cc(C(F)(F)F)cc(C(F)(F)F)c1 (some centres not stated) | i | i | -5.2* | i | i
Cc1ccc(OC(C)C(=O)Nc2ccc(S(=O)(=O)Nc3nccs3)cc2)cc1 (configuration not stated) | i | i | i | i | i
CCOc1ccc(N2C(=O)CC(Sc3nc(-c4cccs4)cc(C(F)(F)F)c3C#N)C2=O)cc1 (configuration not stated) | i | i | -7.1* | i | i
COC(=O)c1cccc(Cn2c(Cl)c(/C=N/Nc3ccccc3C)sc2=O)c1 | i | i | -8.1* | i | i
Cc1nc(-c2nc(-c3c(C(=O)NN)noc3C)cs2)cs1 | i | i | -5.9* | i | i
COC(=O)c1ccc(N)c(N=CC2=C(O)CC(C)(C)CC2=O)c1 | i | i | i | i | 27*
COc1ccc(-n2nc3c(c2NC(=O)C2CC(=O)N(c4ccccc4)C2)CS(=O)(=O)C3)cc1 (configuration not stated) | i | i | i | i | i
COc1ccc(/C=C(/NC(=O)c2ccccc2)C(=O)N2CCCC2)cc1 | i | i | i | i | i
CN=c1scc(-c2ccccc2F)n1/N=C/c1ccc[nH]1 | 7* | i | i | i | i
O=[N+]([O-])c1ccc(N2CCN(Cc3ccccc3)CC2)s1 | i | i | -5* | i | i
Cc1ccc(-c2ccc(/C=C(\C#N)C(=O)Nc3cc(C)nn3-c3ccccc3)o2)cc1 | i | i | i | -8.6* | i
C/C(CC(=O)Nc1ccccn1)=N\NC(=O)c1cnccn1 | i | i | i | i | i
